Measured values reported in ChEMBL document CHEMBL1124186, “Synthesis and evaluation of tylosin-related macrolides modified at the aldehyde function: a new series of orally effective antibiotics” (1988).
In brackets after ≈: the same amount, converted by molar mass.

What was measured:
Haemophilus influenzae [1] = test: In vitro antimicrobial activity against Haemophilus influenzae.; type: functional
Staphylococcus aureus [2] = test: In vitro antimicrobial activity against Staphylococcus aureus X1; type: functional
Streptococcus pyogenes [3] = test: Effective dose against Streptococcus pyogenes C203 when administered sc; type: functional
Method in brief: (§1)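 Mouse protection test: infected mice were dosed twice, at 1 and 5 h postinfection, either subcutaneously or orally. […] The result is expressed as ED50 in mg/kg × 2.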

Streptococcus pyogenes [4] = test: In vivo effective dose against experimental infections in rodent caused by Streptococcus pyogenes C203 when administered sc; type: functional
Streptococcus pneumoniae [5] = test: In vitro antimicrobial activity against Streptococcus pneumoniae; type: functional
[6] = system: Staphylococcus epidermidis; test: In vitro antimicrobial activity against Staphylococcus epidermidis EPI1; type: functional
Enterococcus faecium = test: In vitro antimicrobial activity against Streptococcus faecium X66; type: functional, streptococcus fae-cium
Streptococcus pyogenes [7] = test: In vitro antimicrobial activity against Streptococcus pyogenes C203; type: functional
Streptococcus pyogenes [8] = test: Antimicrobial activity against Streptococcus pyogenes C203; type: functional
Streptococcus pyogenes [9] = test: Activity against Streptococcus pyogenes C203 when administered orally; type: functional; details: po; method in brief: as §1
Streptococcus pyogenes [10] = test: Activity against Streptococcus pyogenes C203 when administered sc; type: functional; method in brief: as §1
Bacteroides fragilis [11] = test: In vitro antimicrobial activity against anaerobic bacteria bacteroides fragilis 111; type: functional
Bacteroides fragilis [12] = test: In vitro antimicrobial activity against anaerobic bacteria bacteroides fragilis 1877; type: functional
Bacteroides fragilis [13] = test: In vitro antimicrobial activity against anaerobic bacteria bacteroides fragilis 1936B,; type: functional
Eikenella corrodens = test: In vitro antimicrobial activity against anaerobic bacteria bacteroides corrodens 1874; type: functional
Phocaeicola vulgatus = test: In vitro antimicrobial activity against anaerobic bacteria bacteroides vulgatus 1211; type: functional
[14] = system: Prevotella melaninogenica; test: In vitro antimicrobial activity against anaerobic bacteria bacteroides melaninogenicus 1856,; type: functional
[15] = system: Bacteroides thetaiotaomicron; test: In vitro antimicrobial activity against anaerobic bacteria bacteroides thetaiotaomicron 1438; type: functional
Clostridioides difficile = test: In vitro antimicrobial activity against anaerobic bacteria Clostridium difficile 2994; type: functional
Clostridium perfringens = test: In vitro antimicrobial activity against anaerobic bacteria clostridium perfringens 81,; type: functional
Clostridium septicum = test: In vitro antimicrobial activity against anaerobic bacteria clostridium septicum 1128; type: functional
Chlamydia trachomatis = test: In vitro antimicrobial activity against chlamydia trachomatis.; type: functional
Fusobacterium = test: In vitro antimicrobial activity against anaerobic bacteria fusobacterium symbiosum 1470; type: functional
Haemophilus influenzae [16] = test: In vitro antimicrobial activity against aerobic bacteria Haemophilus influenzae 76; type: functional
Haemophilus influenzae [17] = test: In vitro antimicrobial activity against aerobic bacteria Haemophilus influenzae MX366,; type: functional
[18] = system: Haemophilus parainfluenzae; test: In vitro antimicrobial activity against aerobic bacteria Haemophilus parainfluenzae 9796; type: functional
[19] = In vitro antimicrobial activity against anaerobic bacteria peptostreptococcus intermedius 1264; type: functional
[20] = system: Peptoniphilus asaccharolyticus; test: In vitro antimicrobial activity against anaerobic bacteria peptococcus asaccharolyticus 1302; type: functional
Anaerococcus prevotii = test: In vitro antimicrobial activity against anaerobic bacteria peptococcus prevoti 1281; type: functional
Cutibacterium acnes = test: In vitro antimicrobial activity against anaerobic bacteria propionibacterium acnes 79; type: functional
Streptococcus [21] = test: In vitro antimicrobial activity against aerobic bacteria Streptococcus B 14; type: functional
Streptococcus [22] = test: In vitro antimicrobial activity against aerobic bacteria Streptococcus D 8043; type: functional
Streptococcus [23] = test: In vitro antimicrobial activity against aerobic bacteria Streptococcus D 9960; type: functional
[24] = system: Staphylococcus epidermidis; test: In vitro antimicrobial activity against aerobic bacteria Streptococcus epi 270; type: functional
Staphylococcus aureus [25] = test: In vitro antimicrobial activity against aerobic bacteria Staphylococcus aureus 513E; type: functional
Staphylococcus aureus [26] = test: In vitro antimicrobial activity against aerobic bacteria Staphylococcus aureus V140,; type: functional
Staphylococcus aureus [27] = test: In vitro antimicrobial activity against aerobic bacteria Staphylococcus aureus V41; type: functional
Staphylococcus aureus [28] = test: In vitro antimicrobial activity against aerobic bacteria Staphylococcus aureus X400; type: functional
Streptococcus pneumoniae [29] = test: In vivo effective dose against experimental infections in mice Streptococcus pneumoniae park when administered orally; type: functional; details: po
Streptococcus pneumoniae [30] = test: In vivo effective dose against experimental infections in mice Streptococcus pneumoniae park when administered sc; type: functional
Streptococcus pneumoniae [31] = test: In vitro antimicrobial activity against aerobic bacteria Streptococcus pneumoniae B1-438; type: functional, streptococcus pneum
[32] = system: Staphylococcus epidermidis; test: In vitro antimicrobial activity against aerobic bacteria Streptococcus epi 222; type: functional
Streptococcus [33] = test: In vitro antimicrobial activity against aerobic bacteria Streptococcus B 5; type: functional
Staphylococcus aureus [34] = test: In vitro antimicrobial activity against aerobic bacteria Staphylococcus aureus V135; type: functional
Haemophilus influenzae [35] = test: In vitro antimicrobial activity against aerobic bacteria Haemophilus influenzae 465; type: functional
[36] = system: Prevotella melaninogenica; test: In vitro antimicrobial activity against anaerobic bacteria bacteroides melaninogenicus 2736; type: functional
[37] = system: Fusobacterium necrophorum; test: In vitro antimicrobial activity against anaerobic bacteria usobacterium necrophorum 6054A; type: functional
Collinsella aerofaciens = test: In vitro antimicrobial activity against anaerobic bacteria eubacterium aerofaciens 1235; type: functional
Streptococcus [38] = test: In vitro antimicrobial activity against aerobic bacteria Streptococcus D 2041; type: functional
[39] = system: Peptostreptococcus anaerobius; test: In vitro antimicrobial activity against anaerobic bacteria eubacterium peptostreptococcus anaerobius 1428,; type: functional
Streptococcus pyogenes [40] = test: In vivo effective dose against experimental infections in rodent caused by Streptococcus pyogenes C203 when administered orally; type: functional; details: po

Structure (SMILES): CC[C@H]1OC(=O)C[C@@H](O)[C@H](C)[C@@H](O[C@@H]2O[C@H](C)[C@@H](O[C@H]3C[C@@](C)(O)[C@@H](O)[C@H](C)O3)[C@H](N(C)C)[C@H]2O)[C@@H](C)C[C@@H](C)C(=O)/C=C/C(C)=C/[C@@H]1CO[C@@H]1O[C@H](C)[C@@H](O)[C@@H](O)[C@H]1OC [DEFORMYLMACROCIN]
- MIC (Haemophilus influenzae [1]): > 128 µg/mL
- MIC (Staphylococcus aureus [2]): 2 µg/mL (≈ 2.29 µM)
- ED50 (Streptococcus pyogenes [3]): > 10 mg/kg
- ED50 (Streptococcus pyogenes [4]): > 10 mg/kg
- MIC (Streptococcus pneumoniae [5]): 64 µg/mL (≈ 73.2 µM)
- MIC [6]: 2 µg/mL (≈ 2.29 µM)
- MIC (Enterococcus faecium): 128 µg/mL (≈ 146 µM)
- MIC (Streptococcus pyogenes [7]): 2 µg/mL (≈ 2.29 µM)
- MIC (Streptococcus pyogenes [8]): 2 µg/mL (≈ 2.29 µM)

Structure (SMILES): CC[C@H]1OC(=O)C[C@@H](O)[C@H](C)[C@@H](O[C@@H]2O[C@H](C)[C@@H](O)[C@H](N(C)C)[C@H]2OC(C)=O)[C@@H](CCOc2ccccc2)C[C@@H](C)C(=O)/C=C/C(C)=C/[C@@H]1CO[C@@H]1O[C@H](C)[C@@H](O)[C@@H](OC)[C@H]1OC
- ED50 (Streptococcus pyogenes [9]): 9 mg/kg
- ED50 (Streptococcus pyogenes [10]): 1 mg/kg
- MIC (Streptococcus pyogenes [8]): 1 µg/mL (≈ 1.12 µM)

Structure (SMILES): CC[C@H]1OC(=O)C[C@@H](O)[C@H](C)[C@@H](O[C@@H]2O[C@H](C)[C@@H](O)[C@H](N(C)C)[C@H]2O)[C@@H](CCOc2ccc(-c3ccccc3)cc2)C[C@@H](C)C(=O)/C=C/C(C)=C/[C@@H]1CO[C@@H]1O[C@H](C)[C@@H](O)[C@@H](OC)[C@H]1OC
- MIC (Bacteroides fragilis [11]): 4 µg/mL (≈ 4.32 µM)
- MIC (Bacteroides fragilis [12]): 2 µg/mL (≈ 2.16 µM)
- MIC (Bacteroides fragilis [13]): 4 µg/mL (≈ 4.32 µM)
- MIC (Eikenella corrodens): 2 µg/mL (≈ 2.16 µM)
- MIC (Phocaeicola vulgatus): < 0.5 µg/mL
- MIC [14]: < 0.5 µg/mL
- MIC [15]: 2 µg/mL (≈ 2.16 µM)
- MIC (Clostridioides difficile): < 0.5 µg/mL
- MIC (Clostridium perfringens): < 0.5 µg/mL
- MIC (Clostridium septicum): < 0.5 µg/mL
- MIC (Chlamydia trachomatis): > 2 µg/mL
- MIC (Fusobacterium): 2 µg/mL (≈ 2.16 µM)
- MIC (Haemophilus influenzae [16]): 16 µg/mL (≈ 17.3 µM)
- MIC (Haemophilus influenzae [17]): 16 µg/mL (≈ 17.3 µM)
- MIC (Haemophilus influenzae [1]): 16 µg/mL (≈ 17.3 µM)
- MIC [18]: 32 µg/mL (≈ 34.6 µM)
- MIC [19]: < 0.5 µg/mL
- MIC [20]: < 0.5 µg/mL
- MIC (Anaerococcus prevotii): 1 µg/mL (≈ 1.08 µM)
- MIC (Cutibacterium acnes): < 0.5 µg/mL
- MIC (Streptococcus [21]): 1 µg/mL (≈ 1.08 µM)
- MIC (Streptococcus [22]): 0.25 µg/mL (≈ 0.27 µM)
- MIC (Streptococcus [23]): 0.5 µg/mL (≈ 0.54 µM)
- MIC [24]: 128 µg/mL (≈ 138 µM)
- MIC (Staphylococcus aureus [2]): 0.5 µg/mL (≈ 0.54 µM)
- MIC (Staphylococcus aureus [25]): 0.25 µg/mL (≈ 0.27 µM)
- MIC (Staphylococcus aureus [26]): 0.25 µg/mL (≈ 0.27 µM)
- MIC (Staphylococcus aureus [27]): 0.25 µg/mL (≈ 0.27 µM)
- MIC (Staphylococcus aureus [28]): 0.25 µg/mL (≈ 0.27 µM)
- ED50 (Streptococcus pneumoniae [29]): 37 mg/kg
- ED50 (Streptococcus pneumoniae [30]): > 20 mg/kg
- MIC (Streptococcus pneumoniae [31]): 32 µg/mL (≈ 34.6 µM)
- ED50 (Streptococcus pyogenes [4]): > 10 mg/kg
- MIC (Streptococcus pneumoniae [5]): 0.25 µg/mL (≈ 0.27 µM)
- MIC [6]: 0.5 µg/mL (≈ 0.54 µM)
- MIC [32]: 0.12 µg/mL (≈ 0.13 µM)
- MIC (Enterococcus faecium): 0.5 µg/mL (≈ 0.54 µM)
- MIC (Streptococcus pyogenes [7]): 0.25 µg/mL (≈ 0.27 µM)
- MIC (Streptococcus [33]): 2 µg/mL (≈ 2.16 µM)
- MIC (Staphylococcus aureus [34]): 0.25 µg/mL (≈ 0.27 µM)
- MIC (Haemophilus influenzae [35]): 16 µg/mL (≈ 17.3 µM)
- MIC [36]: < 0.5 µg/mL
- MIC [37]: 4 µg/mL (≈ 4.32 µM)
- MIC (Collinsella aerofaciens): < 0.5 µg/mL
- MIC (Streptococcus [38]): 0.5 µg/mL (≈ 0.54 µM)
- MIC [39]: < 0.5 µg/mL
- ED50 (Streptococcus pyogenes [40]): 25 mg/kg

Structure (SMILES): CC[C@H]1OC(=O)C[C@@H](O)[C@H](C)[C@@H](O[C@@H]2O[C@H](C)[C@@H](O)[C@H](N(C)C)[C@H]2O)[C@@H](CCOc2ccc(Oc3ccccc3)cc2)C[C@@H](C)C(=O)/C=C/C(C)=C/[C@@H]1CO[C@@H]1O[C@H](C)[C@@H](O)[C@@H](OC)[C@H]1OC
- MIC (Haemophilus influenzae [1]): 16 µg/mL (≈ 17 µM)
- MIC (Staphylococcus aureus [2]): 0.5 µg/mL (≈ 0.531 µM)
- ED50 (Streptococcus pneumoniae [29]): 38 mg/kg
- ED50 (Streptococcus pneumoniae [30]): > 20 mg/kg
- ED50 (Streptococcus pyogenes [4]): > 10 mg/kg
- MIC (Streptococcus pneumoniae [5]): 0.25 µg/mL (≈ 0.265 µM)
- MIC [6]: 0.5 µg/mL (≈ 0.531 µM)
- MIC (Enterococcus faecium): 0.5 µg/mL (≈ 0.531 µM)
- MIC (Streptococcus pyogenes [7]): 0.25 µg/mL (≈ 0.265 µM)
- ED50 (Streptococcus pyogenes [40]): 29 mg/kg

Structure (SMILES): CC[C@H]1OC(=O)C[C@@H](O)[C@H](C)[C@@H](O[C@@H]2O[C@H](C)[C@@H](O[C@H]3C[C@@](C)(O)[C@@H](O)[C@H](C)O3)[C@H](N(C)C)[C@H]2OC(C)=O)[C@@H](CCOc2ccccc2)C[C@@H](C)C(=O)/C=C/C(C)=C/[C@@H]1CO[C@@H]1O[C@H](C)[C@@H](O)[C@@H](OC)[C@H]1OC
- ED50 (Streptococcus pyogenes [9]): 76.5 mg/kg
- ED50 (Streptococcus pyogenes [10]): > 10 mg/kg
- MIC (Streptococcus pyogenes [8]): 4 µg/mL (≈ 3.86 µM)
